# Calls of active or inactive are those of the source. No cut-off for these calls is given here.
# Columns and labels:
# [1] = tested on: U-87 MG; test: Cytotoxicity against human U87MG cells assessed as reduction in cell survival measured after 72 hrs by MTT assay; format: functional, cell-based, U-87MG ATCC; conditions: for Activity: U-87MG ATCC
# Summary of the method: (§1)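 MTT viability on 2D cultures, U87-MG in DMEM and U251-MG in EMEM with […], both with 10% FBS and Pen Strep. 5000 cells seeded, then 72 h exposure to 500, 250, 100, 50, 25, 10 and 5 μM (DMSO at most […]). MTT 0.5 mg/mL for 1 h, formazan in DMSO read at 550 nm. Survival as % of control. IC50 determined graphically. At least triplicate.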
# [2] = Stability in H2O/MeOH buffered with HEPES/NaCl at pH 7.4 assessed as temperature; format: physicochemical; conditions: buffer
# [3] = Half life in H2O/MeOH buffered with HCl/KCl at pH 2.2 in presence of alkyl radical scavenger TEMPOR by 31P[1H]-NMR analysis; format: physicochemical; conditions: for t1/2: buffer; for half-life: H2O/MeOH buffered with HCl/KCl
# [4] = Stability in H2O/MeOH buffered with Na2CO3/NaHCO3 at pH 10.3 assessed as temperature; format: physicochemical; conditions: buffer
# [5] = Dissociation constant, pKa of the compound in 1:1 v/v D2O/CD3OD by 1H-NMR spectrometric method; format: physicochemical
# Summary of the method: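 Samples in D2O/CD3OD (1:1 v/v) were adjusted with DCl/NaOD to a series of pH* values, read on a meter calibrated with non-deuterated standards, and 1H-NMR was recorded at 400 MHz. Imidazole proton chemical shifts were plotted against pH* and fitted sigmoidally. The pKa* was converted by pH = 0.929 pH* + 0.42.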
# [6] = n-octanol/phosphate buffered saline partition coefficient, log D of the compound at pH 7.4 by shake-flask method; format: physicochemical
# Summary of the method: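 Shake-flask partition between pre-saturated n-octanol and PBS at pH 7.4. The aqueous phase was quantified by RP-HPLC on a 4.6 × 50 mm column, eluting with CH3CN/H2O (each with 0.1% TFA) from 10:90 to 100:0 over 10 min.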
# [7] = Stability in H2O/MeOH buffered with HCl/KCl at pH 2.2 assessed as temperature; format: physicochemical; conditions: buffer
# [8] = Half life in H2O/MeOH buffered with HEPES/NaCl at pH 7.4 in presence of alkyl radical scavenger TEMPOR by 31P[1H]-NMR analysis; format: physicochemical; conditions: for half-life: H2O/MeOH buffered with HEPES/NaCl; for t1/2: buffer
# [9] = Half life in H2O/MeOH buffered with Na2CO3/NaHCO3 at pH 10.3 in presence of alkyl radical scavenger TEMPOR by 31P[1H]-NMR analysis; format: physicochemical; conditions: for half-life: H2O/MeOH buffered with Na2CO3/NaHCO3, pH 10.3; for t1/2: buffer, pH 10.3
# [10] = Drug homolysis in H2O/MeOH buffered with HCl/KCl at pH 2.2 assessed as rate constant by measuring nitroxide level in presence of alkyl radical scavenger TEMPOR by 31P[1H]-NMR analysis
# [11] = Drug homolysis in H2O/MeOH buffered with Na2CO3/NaHCO3 at pH 10.3 assessed as activation energy in presence of alkyl radical scavenger TEMPOR by 31P[1H]-NMR analysis
# [12] = Drug homolysis in H2O/MeOH buffered with HEPES/NaCl at pH 7.4 assessed as activation energy in presence of alkyl radical scavenger TEMPOR by 31P[1H]-NMR analysis
# [13] = tested on: U-251; test: Cytotoxicity against human U251MG cells assessed as reduction in cell survival measured after 72 hrs by MTT assay; format: functional, cell-based; summary of the method: as §1
# [14] = Drug homolysis in H2O/MeOH buffered with Na2CO3/NaHCO3 at pH 10.3 assessed as rate constant by measuring nitroxide level in presence of alkyl radical scavenger TEMPOR by 31P[1H]-NMR analysis
# [15] = Drug homolysis in H2O/MeOH buffered with HCl/KCl at pH 2.2 assessed as activation energy in presence of alkyl radical scavenger TEMPOR by 31P[1H]-NMR analysis
# [16] = Drug homolysis in H2O/MeOH buffered with HEPES/NaCl at pH 7.4 assessed as rate constant by measuring nitroxide level in presence of alkyl radical scavenger TEMPOR by 31P[1H]-NMR analysis
# [17] = tested on: U-251; test: Cytotoxicity against human U251MG cells assessed as reduction in cell survival at IC50 measured after 72 hrs in presence of alkyl radical scavenger troxerutin by MTT assay; format: functional, cell-based
# Summary of the method: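 U251-MG cells in EMEM (10% FBS, Pen Strep, […]) were exposed for 72 h to alkoxyamine together with an equal concentration of the alkyl radical scavenger troxerutin. Survival was read by MTT (0.5 mg/mL, 1 h, OD 550 nm) as % of control, and compared with alkoxyamine alone. At least triplicate.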
# [18] = 1:1 v/v D2O/CD3OD, read-out: pKa
# [19] = n-octanol/phosphate buffered saline, read-out: logD
Compound,Activity [1],Kdiss [10],Ea [11] [kcal/mol],Ea [12] [kcal/mol],Activity [13],Kdiss [14],Ea [15] [kcal/mol],Kdiss [16],other results
CCOP(=O)(OCC)C(N(OC(C)c1cn(C)cn1)C(C)(C)C)C(C)(C)C (stereo in doubt; form 1) [listing 1 of 2 here],–,–,–,–,–,–,–,–,"IC50 [1]: 25 to 380 µM; T [2]: 80 °C; t1/2 [3]: 65 h; T [4]: 80 °C; pKa [5, 18]: 6.76; logD [6, 19]: 3.5; T [7]: 80 °C; half-life [8]: 792 h; half-life [9]: 1560 h"
CCOP(=O)(OCC)C(N(OC(C)c1nccn1C)C(C)(C)C)C(C)(C)C (stereo in doubt; form 1) [listing 1 of 2 here],–,–,–,–,–,–,–,–,"IC50 [1]: 25 to 380 µM; T [2]: 70 °C; half-life [3]: 2.4 h; T [4]: 80 °C; pKa [5, 18]: 6.28; logD [6, 19]: 3.4; T [7]: 60 °C; t1/2 [8]: 31 h; t1/2 [9]: 130 h"
CCOP(=O)(OCC)C(N(OC(C)c1c[nH]cn1)C(C)(C)C)C(C)(C)C (stereo in doubt; form 1) [listing 1 of 2 here],–,–,–,–,–,–,–,–,"IC50 [1]: 25 to 380 µM; T [2]: 80 °C; half-life [3]: 103 h; T [4]: 80 °C; pKa [5, 18]: 6.11; logD [6, 19]: 3.7; T [7]: 80 °C; half-life [8]: 288 h; half-life [9]: 408 h"
CCOP(=O)(OCC)C(N(OC(C)c1ncc[nH]1)C(C)(C)C)C(C)(C)C (stereo in doubt; form 1) [listing 1 of 2 here],–,–,–,–,–,–,–,–,t1/2 [3]: 5 h; pKa [5]: 6.04; logD ([6]; octanol/water): 4.1; t1/2 [8]: 81 h; t1/2 [9]: 312 h
CCOP(=O)(OCC)C(N(OC(C)c1c[nH]cn1)C(C)(C)C)C(C)(C)C (stereo in doubt; form 1) [listing 2 of 2 here],Dose-dependent effect,5.23 ×10⁻⁴ /s,29.4,29.2,Dose-dependent effect,1.53 ×10⁻⁴ /s,28.5,2.08 ×10⁻⁴ /s,–
CCOP(=O)(OCC)C(N(OC(C)c1cn(C)cn1)C(C)(C)C)C(C)(C)C (stereo in doubt; form 1) [listing 2 of 2 here],Dose-dependent effect,7.84 ×10⁻⁴ /s,30.2,29.8,Dose-dependent effect,4.89 ×10⁻⁵ /s,28.3,8.58 ×10⁻⁵ /s,–
CCOP(=O)(OCC)C(N(OC(C)c1ncc[nH]1)C(C)(C)C)C(C)(C)C (stereo in doubt; form 1) [listing 2 of 2 here],Dose-dependent effect,7.47 ×10⁻⁴ /s,29.2,28.4,Dose-dependent effect,1.97 ×10⁻⁴ /s,26.7,2 ×10⁻⁴ /s,–
CCOP(=O)(OCC)C(N(OC(C)c1nccn1C)C(C)(C)C)C(C)(C)C (stereo in doubt; form 1) [listing 2 of 2 here],Dose-dependent effect,1.51 ×10⁻³ /s,28.7,27.8,Dose-dependent effect,4.31 ×10⁻⁴ /s,26.2,4.76 ×10⁻⁴ /s,–
CCOP(=O)(OCC)C(N(OC(C)n1cc[n+](C)c1)C(C)(C)C)C(C)(C)C (stereo in doubt; form 1),Dose-dependent effect,–,–,32.3,Dose-dependent effect,–,–,2.84 ×10⁻⁵ /s,Activity [17]: Active
CCOP(=O)(OCC)C(N(OC(C)c1cn(C)cn1)C(C)(C)C)C(C)(C)C (stereo in doubt; form 2) [listing 1 of 2 here],–,–,–,–,–,–,–,–,t1/2 [3]: 170 h; pKa [5]: 6.56; logD ([6]; octanol/water): 3.8; t1/2 [8]: 528 h; t1/2 [9]: 1680 h
CCOP(=O)(OCC)C(N(OC(C)c1nccn1C)C(C)(C)C)C(C)(C)C (stereo in doubt; form 2) [listing 1 of 2 here],–,–,–,–,–,–,–,–,t1/2 [3]: 1.98 h; pKa [5]: 6.5; logD ([6]; octanol/water): 3.7; t1/2 [8]: 10 h; t1/2 [9]: 39 h
CCOP(=O)(OCC)C(N(OC(C)c1c[nH]cn1)C(C)(C)C)C(C)(C)C (stereo in doubt; form 2) [listing 1 of 2 here],–,–,–,–,–,–,–,–,"t1/2 [3]: 190 h; IC50 ([13]; U-251, 72 h): 20 µM; T [4]: 70 °C; pKa [5]: 6.13; logD ([6]; octanol/water): 4; t1/2 [8]: 312 h; t1/2 [9]: 456 h"
CCOP(=O)(OCC)C(N(OC(C)c1c[nH]cn1)C(C)(C)C)C(C)(C)C (stereo in doubt; form 2) [listing 2 of 2 here],Dose-dependent effect,2.8 ×10⁻⁴ /s,29.5,29.2,Dose-dependent effect,4.07 ×10⁻⁵ /s,29,1.95 ×10⁻⁴ /s,–
CCOP(=O)(OCC)C(N(OC(C)c1cn(C)cn1)C(C)(C)C)C(C)(C)C (stereo in doubt; form 2) [listing 2 of 2 here],Dose-dependent effect,3.55 ×10⁻⁴ /s,30.3,29.5,Dose-dependent effect,4.57 ×10⁻⁵ /s,28.8,1.24 ×10⁻⁴ /s,–
CCOP(=O)(OCC)C(N(OC(C)c1ncc[nH]1)C(C)(C)C)C(C)(C)C (stereo in doubt; form 2),Dose-dependent effect,9.16 ×10⁻⁴ /s,29.1,28.2,Dose-dependent effect,2.47 ×10⁻⁴ /s,26.6,2.61 ×10⁻⁴ /s,–
CCOP(=O)(OCC)C(N(OC(C)c1nccn1C)C(C)(C)C)C(C)(C)C (stereo in doubt; form 2) [listing 2 of 2 here],Dose-dependent effect,1.8 ×10⁻³ /s,27.9,27.1,Dose-dependent effect,1.23 ×10⁻³ /s,26.1,1.28 ×10⁻³ /s,–
CCOP(=O)(OCC)C(N(OC(C)n1cc[n+](C)c1)C(C)(C)C)C(C)(C)C (stereo in doubt; form 2),Dose-dependent effect,–,–,32.3,Dose-dependent effect,–,–,2.84 ×10⁻⁵ /s,Activity [17]: Active
